Active and inactive are the calls of the source. The calls are words filed in the database; no cut-off is given here.
Columns and labels:
SF-295 = assay: Cytotoxicity against human SF295 cells assessed as reduction in cell viability measured after 72 hrs by CellTiter 96 aqueous one solution assay; format: functional, cell-based; settings: SF-295, 72 h
In short: (§1)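 Cells diluted to 5 × 10^4 cells/mL in RPMI 1640 or DMEM with 10% FBS, streptomycin and penicillin; plated and incubated 24 h at 37 °C, 5% CO2. Medium replaced, then serial dilutions added from DMSO at final 0–1000 nM for 72 h. Absorbance at 490 nm read after 30–60 min with reagent. Mean ± SD of three replicates; EC50 by curve fitting.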

SK-MEL-5 = assay: Cytotoxicity against human SK-MEL-5 cells assessed as reduction in cell viability measured after 72 hrs by CellTiter 96 aqueous one solution assay; format: functional, cell-based; settings: SK-MEL-5, 72 h; in short: as §1
MDA-MB-231 = assay: Cytotoxicity against human MDA-MB-231 cells assessed as reduction in cell viability measured after 72 hrs by CellTiter 96 aqueous one solution assay; format: functional, cell-based; settings: MDA-MB-231, 72 h; in short: as §1
NCI-H226 = assay: Cytotoxicity against human NCI-H226 cells assessed as reduction in cell viability measured after 72 hrs by CellTiter 96 aqueous one solution assay; format: functional, cell-based; settings: NCI-H226, 72 h; in short: as §1
DNA = assay: Induction of Escherichia coli plasmid pUC19 DNA cleavage assessed as increase in relaxation of supercoiled plasmid DNA measured after 24 hrs by SYBR green staining based gel electrophoresis; format: nucleic-acid assay
In short: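 Supercoiled pUC19 (25 nM plasmid, […]) in Dulbecco's PBS pH 7.4 with 5% DMSO and varying compound concentrations, with or without 1 mM reduced glutathione, 37 °C for 24 h, in triplicate. Run on 1% agarose gel in TAE at 100 V for 1 h. Supercoiled (form I) band intensity normalized to DMSO controls.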

| Structure (SMILES) | EC50 (SF-295) [nM] | EC50 (SK-MEL-5) [nM] | EC50 (MDA-MB-231) [nM] | EC50 (NCI-H226) [nM] | Activity (DNA) |
| --- | --- | --- | --- | --- | --- |
| C#CCOc1ccc2c(c1O)C(=O)c1c3c(cc(O)c1C2=O)[C@@]12O[C@@]1([C@](C)(O)[C@@H](O)C(=O)OC)[C@H](C#C/C=C\C#C[C@H]2O)N3 | 2.8 | 2.8 | 3.7 | 26 | Active |
| COC(=O)[C@H](O)[C@@](C)(O)[C@@]12O[C@]13c1cc(O)c4c(c1N[C@H]2C#C/C=C\C#C[C@H]3O)C(=O)c1c(ccc(OCC(C)=O)c1O)C4=O | 1.1 | 0.8 | 0.9 | 3.7 | Active |
| COC(=O)[C@H](O)[C@@](C)(O)[C@@]12O[C@]13c1cc(O)c4c(c1N[C@H]2C#C/C=C\C#C[C@H]3O)C(=O)c1c(ccc(OC)c1O)C4=O | 4 | 2.8 | 5 | 32 | Active |
| COc1ccc2c(c1O)C(=O)c1c3c(cc(O)c1C2=O)[C@@]12O[C@@]1([C@@H](C)O)[C@H](C#C/C=C\C#C[C@H]2O)N3 | 0.45 | 0.74 | 1.1 | 4.2 | Active |
| COC(=O)[C@H](O)[C@@](C)(O)[C@@]12O[C@]13c1cc(O)c4c(c1N[C@H]2C#C/C=C\C#C[C@H]3O)C(=O)c1cc(O)ccc1C4=O | 51 | 36 | 37 | 75 | Active |
| COC(=O)[C@H](O)[C@@](C)(O)[C@@]12O[C@]13c1cc(O)c4c(c1N[C@H]2C#C/C=C\C#C[C@H]3O)C(=O)c1c(ccc(O)c1O)C4=O | 45 | 32 | 34 | 66 | Active |
| COC(=O)[C@H](O)[C@@](C)(O)[C@@]12O[C@]13c1cc(O)c4c(c1N[C@H]2C#C/C=C\C#C[C@H]3O)C(=O)c1cc(OC)ccc1C4=O | 21 | 19 | 14 | 68 | Active |

— ChEMBL document CHEMBL4619781 (J Med Chem, 2020)
